Data from ChEMBL document CHEMBL3407460, “Synthesis of novel thiazole-based 8,9-dihydro-7H-pyrimido[4,5-b][1,4]diazepines as potential antitumor and antifungal agents” (2015).
In brackets after ≈: the same amount, converted by molar mass. Values belong to the compound of their own block, whether it stands above or below them.

Legend:
Format in all cases: functional
[1] = tested on: Candida albicans; experiment: Antifungal activity against Candida albicans ATCC 10231 assessed as growth inhibition at 125 ug/ml after 48 hrs by broth microdilution method; settings: ATCC 10231, 48 h
In short: (§1)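 CLSI M27-A3 broth microdilution in RPMI-1640. Compound stocks were made in DMSO (final at most 1%) and tested at final levels of 250 to 0.98. Inoculum was 1–5 × 10^3 CFU/mL, incubated 48 h at 30 °C in a moist, dark chamber. Growth and sterility control wells were included.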

[2] = tested on: Candida albicans; experiment: Antifungal activity against Candida albicans ATCC 10231 assessed as growth inhibition at 250 ug/ml after 48 hrs by broth microdilution method; settings: ATCC 10231, 48 h; in short: as §1
[3] = tested on: Cryptococcus neoformans; experiment: Antifungal activity against Cryptococcus neoformans ATCC 32264 after 48 hrs by broth microdilution method; settings: ATCC 32264, 48 h
[4] = tested on: Candida albicans; experiment: Antifungal activity against Candida albicans ATCC 10231 assessed as growth inhibition at 7.81 ug/ml after 48 hrs by broth microdilution method; settings: ATCC 10231, 48 h; in short: as §1
[5] = tested on: Cryptococcus neoformans; experiment: Antifungal activity against Cryptococcus neoformans IM 961951 clinical isolate after 48 hrs by broth microdilution method; settings: IM 961951, 48 h
In short: (§2)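 Clinical isolates from the Malbrán Institute were grown on Sabouraud-chloramphenicol agar for 48 h at 30 °C, kept on Sabouraud-dextrose agar and subcultured every 15 days. M27-A3 RPMI-1640 microdilution used 1–5 × 10^3 CFU/mL, 48 h at 30 °C, OD405 read, triplicate. Endpoints MIC100, MIC80 and MIC50 were taken from % inhibition dose-response curves.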

[6] = tested on: Cryptococcus neoformans; experiment: Antifungal activity against Cryptococcus neoformans IM 983036 clinical isolate after 48 hrs by broth microdilution method; settings: IM 983036, 48 h; in short: as §2
[7] = tested on: Cryptococcus neoformans; experiment: Antifungal activity against Cryptococcus neoformans IM 983040 clinical isolate after 48 hrs by broth microdilution method; settings: IM 983040, 48 h; in short: as §2
[8] = tested on: Cryptococcus neoformans; experiment: Antifungal activity against Cryptococcus neoformans IM 042074 clinical isolate after 48 hrs by broth microdilution method; settings: IM 042074, 48 h; in short: as §2
[9] = tested on: Candida albicans; experiment: Antifungal activity against Candida albicans ATCC 10231 assessed as growth inhibition at 3.9 ug/ml after 48 hrs by broth microdilution method; settings: ATCC 10231, 48 h; in short: as §1
[10] = tested on: Cryptococcus neoformans; experiment: Antifungal activity against Cryptococcus neoformans ATCC 32264 assessed as growth inhibition at 250 ug/ml after 48 hrs by broth microdilution method; settings: ATCC 32264, 48 h; in short: as §1
[11] = tested on: Cryptococcus neoformans; experiment: Antifungal activity against Cryptococcus neoformans ATCC 32264 assessed as growth inhibition at 7.81 ug/ml after 48 hrs by broth microdilution method; settings: ATCC 32264, 48 h; in short: as §1
[12] = tested on: Cryptococcus neoformans; experiment: Antifungal activity against Cryptococcus neoformans ATCC 32264 assessed as growth inhibition at 31.25 ug/ml after 48 hrs by broth microdilution method; settings: ATCC 32264, 48 h; in short: as §1
[13] = tested on: Candida albicans; experiment: Antifungal activity against Candida albicans ATCC 10231 assessed as growth inhibition at 15.62 ug/ml after 48 hrs by broth microdilution method; settings: ATCC 10231, 48 h; in short: as §1
[14] = tested on: Cryptococcus neoformans; experiment: Antifungal activity against Cryptococcus neoformans IM 031631 clinical isolate after 48 hrs by broth microdilution method; settings: IM 031631, 48 h; in short: as §2
[15] = tested on: Cryptococcus neoformans; experiment: Antifungal activity against Cryptococcus neoformans IM 031706 clinical isolate after 48 hrs by broth microdilution method; settings: IM 031706, 48 h
In short: (§3)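 Clinical isolates from the Malbrán Institute were grown on Sabouraud-chloramphenicol agar for 48 h at 30 °C, kept on Sabouraud-dextrose agar and subcultured every 15 days. Endpoints MIC100, MIC80 and MIC50 were taken from % inhibition dose-response curves.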

[16] = tested on: Cryptococcus neoformans; experiment: Antifungal activity against Cryptococcus neoformans IM 00319 clinical isolate after 48 hrs by broth microdilution method; settings: IM 00319, 48 h; in short: as §3
[17] = tested on: Candida albicans; experiment: Antifungal activity against Candida albicans ATCC 10231 assessed as growth inhibition at 62.5 ug/ml after 48 hrs by broth microdilution method; settings: ATCC 10231, 48 h; in short: as §1
[18] = tested on: Cryptococcus neoformans; experiment: Antifungal activity against Cryptococcus neoformans ATCC 32264 assessed as growth inhibition at 62.5 ug/ml after 48 hrs by broth microdilution method; settings: ATCC 32264, 48 h; in short: as §1
[19] = tested on: Cryptococcus neoformans; experiment: Antifungal activity against Cryptococcus neoformans IM 972724 clinical isolate after 48 hrs by broth microdilution method; settings: IM 972724, 48 h; in short: as §2
[20] = tested on: Cryptococcus neoformans; experiment: Antifungal activity against Cryptococcus neoformans ATCC 32264 assessed as growth inhibition at 3.9 ug/ml after 48 hrs by broth microdilution method; settings: ATCC 32264, 48 h; in short: as §1
[21] = tested on: Cryptococcus neoformans; experiment: Antifungal activity against Cryptococcus neoformans ATCC 32264 assessed as growth inhibition at 125 ug/ml after 48 hrs by broth microdilution method; settings: ATCC 32264, 48 h; in short: as §1
[22] = tested on: Cryptococcus neoformans; experiment: Antifungal activity against Cryptococcus neoformans IM 972751 clinical isolate after 48 hrs by broth microdilution method; settings: IM 972751, 48 h; in short: as §2
[23] = tested on: Cryptococcus neoformans; experiment: Antifungal activity against Cryptococcus neoformans ATCC 32264 assessed as growth inhibition at 15.62 ug/ml after 48 hrs by broth microdilution method; settings: ATCC 32264, 48 h; in short: as §1
[24] = tested on: Candida albicans; experiment: Antifungal activity against Candida albicans ATCC 10231 assessed as growth inhibition at 31.25 ug/ml after 48 hrs by broth microdilution method; settings: ATCC 10231, 48 h; in short: as §1
[25] = tested on: Cryptococcus neoformans; experiment: Antifungal activity against Cryptococcus neoformans IM 052470 clinical isolate after 48 hrs by broth microdilution method; settings: IM 052470, 48 h; in short: as §3

MIC50 [3]: 7.8 µg/mL (≈ 17.7 µM) | MIC80 [3]: 15.6 µg/mL (≈ 35.4 µM) | MIC ([3]; read-out: MIC100): 15.6 µg/mL (≈ 35.4 µM) | MIC50 [5]: 7.8 µg/mL (≈ 17.7 µM) | MIC80 [5]: 15.6 µg/mL (≈ 35.4 µM) | MIC ([5]; read-out: MIC100): 15.6 µg/mL (≈ 35.4 µM) | MIC50 [6]: 15.6 µg/mL (≈ 35.4 µM) | MIC80 [6]: 15.6 µg/mL (≈ 35.4 µM) | MIC ([6]; read-out: MIC100): 31.2 µg/mL (≈ 70.8 µM) | MIC50 [7]: 31.2 µg/mL (≈ 70.8 µM) | MIC80 [7]: 31.2 µg/mL (≈ 70.8 µM) | MIC ([7]; read-out: MIC100): 31.2 µg/mL (≈ 70.8 µM) | MIC50 [8]: 15.6 µg/mL (≈ 35.4 µM) | MIC80 [8]: 31.2 µg/mL (≈ 70.8 µM) | MIC ([8]; read-out: MIC100): 31.2 µg/mL (≈ 70.8 µM) | MIC50 [14]: 7.8 µg/mL (≈ 17.7 µM) | MIC80 [14]: 15.6 µg/mL (≈ 35.4 µM) | MIC ([14]; read-out: MIC100): 31.2 µg/mL (≈ 70.8 µM) | MIC50 [15]: 7.8 µg/mL (≈ 17.7 µM) | MIC80 [15]: 31.2 µg/mL (≈ 70.8 µM) | MIC ([15]; read-out: MIC100): 62.5 µg/mL (≈ 142 µM) | MIC50 [16]: 7.8 µg/mL (≈ 17.7 µM) | MIC80 [16]: 15.6 µg/mL (≈ 35.4 µM) | MIC ([16]; read-out: MIC100): 15.6 µg/mL (≈ 35.4 µM) | MIC50 [19]: 7.8 µg/mL (≈ 17.7 µM) | MIC80 [19]: 15.6 µg/mL (≈ 35.4 µM) | MIC ([19]; read-out: MIC100): 15.6 µg/mL (≈ 35.4 µM) | MIC50 [22]: 31.2 µg/mL (≈ 70.8 µM) | MIC80 [22]: 31.2 µg/mL (≈ 70.8 µM) | MIC ([22]; read-out: MIC100): 62.5 µg/mL (≈ 142 µM) | MIC50 [25]: 15.6 µg/mL (≈ 35.4 µM) | MIC80 [25]: 31.2 µg/mL (≈ 70.9 µM) | MIC ([25]; read-out: MIC100): 62.5 µg/mL (≈ 142 µM)
SMILES: Nc1nc(N)c2c(n1)NC(c1sc(Cl)nc1Cl)CC(c1ccc(Cl)cc1)=N2 (configuration not stated)
inhibition at 125 µg/mL [1]: 100% | inhibition at 250 µg/mL [2]: 100% | MFC [3]: 31.2 µg/mL (≈ 70.8 µM) | inhibition at 7.81 µg/mL [4]: 48.3% | MFC [5]: 62.5 µg/mL (≈ 142 µM) | MFC [6]: 31.2 µg/mL (≈ 70.8 µM) | MFC [7]: 62.5 µg/mL (≈ 142 µM) | MFC [8]: 62.5 µg/mL (≈ 142 µM) | inhibition at 3.9 µg/mL [9]: 22.2% | inhibition at 250 µg/mL [10]: 78.7% | inhibition at 7.81 µg/mL [11]: 3.56% | inhibition at 31.25 µg/mL [12]: 30.5% | inhibition at 15.62 µg/mL [13]: 100% | MFC [14]: 62.5 µg/mL (≈ 142 µM) | MFC [15]: 62.5 µg/mL (≈ 142 µM) | MFC [16]: 31.2 µg/mL (≈ 70.8 µM) | inhibition at 62.5 µg/mL [17]: 100% | inhibition at 62.5 µg/mL [18]: 40.5% | MFC [19]: 31.2 µg/mL (≈ 70.8 µM) | inhibition at 3.9 µg/mL [20]: 0% | inhibition at 125 µg/mL [21]: 58.2% | MFC [22]: 62.5 µg/mL (≈ 142 µM) | inhibition at 15.62 µg/mL [23]: 13.1% | inhibition at 31.25 µg/mL [24]: 100% | MFC [25]: 62.5 µg/mL (≈ 142 µM)

SMILES: Nc1nc(N)c2c(n1)NC(c1sc(Cl)nc1Cl)CC(c1ccc(F)cc1)=N2 (configuration not stated)
inhibition at 125 µg/mL [1]: 51.7% | inhibition at 250 µg/mL [2]: 59.9% | inhibition at 7.81 µg/mL [4]: 0% | inhibition at 3.9 µg/mL [9]: 0% | inhibition at 250 µg/mL [10]: 25.5% | inhibition at 7.81 µg/mL [11]: 5.01% | inhibition at 31.25 µg/mL [12]: 11% | inhibition at 15.62 µg/mL [13]: 17.9% | inhibition at 62.5 µg/mL [17]: 43.3% | inhibition at 62.5 µg/mL [18]: 12.8% | inhibition at 3.9 µg/mL [20]: 3.83% | inhibition at 125 µg/mL [21]: 24.6% | inhibition at 15.62 µg/mL [23]: 7.17% | inhibition at 31.25 µg/mL [24]: 21.3%
